Experimental findings from ChEMBL document CHEMBL4602720, “Degradation versus Inhibition: Development of Proteolysis-Targeting Chimeras for Overcoming Statin-Induced Compensatory Upregulation of 3-Hydroxy-3-methylglutaryl Coenzyme A Reductase” (J Med Chem, 2020) are described below.

SMILES strings stand for the structures. Activity calls are given as the source filed them. The calls are words filed in the database; no cut-off is given here.

Series [1] deals with T1, Protein cereblon/3-hydroxy-3-methylglutaryl-coenzyme A reductase (Cricetulus griseus) (UniProt P00347+G3H338). Nature of the series: Protac activity at CRBN/HMGCR in Insig-1/Insig-2 deficient Chinese hamster SRD15 cells assessed as HMGCR level at 0.01 uM after 16 hrs by immunoblotting analysis (reference value: 1). The method in brief: (§1)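 Dose-response in SRD15 cells in Medium A with 5% FBS, 16 h treatment, DMSO final 0.1% or lower. RIPA lysates immunoblotted for HMGCR. HMGCR densitometry normalized to actin, with the DMSO group set to 1. Three repeats. DC50 is taken from a dose-response fit of the semi-quantitative blots, mean of 3 independent experiments.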
Target sequence in this assay (G3H338 1-445 partner): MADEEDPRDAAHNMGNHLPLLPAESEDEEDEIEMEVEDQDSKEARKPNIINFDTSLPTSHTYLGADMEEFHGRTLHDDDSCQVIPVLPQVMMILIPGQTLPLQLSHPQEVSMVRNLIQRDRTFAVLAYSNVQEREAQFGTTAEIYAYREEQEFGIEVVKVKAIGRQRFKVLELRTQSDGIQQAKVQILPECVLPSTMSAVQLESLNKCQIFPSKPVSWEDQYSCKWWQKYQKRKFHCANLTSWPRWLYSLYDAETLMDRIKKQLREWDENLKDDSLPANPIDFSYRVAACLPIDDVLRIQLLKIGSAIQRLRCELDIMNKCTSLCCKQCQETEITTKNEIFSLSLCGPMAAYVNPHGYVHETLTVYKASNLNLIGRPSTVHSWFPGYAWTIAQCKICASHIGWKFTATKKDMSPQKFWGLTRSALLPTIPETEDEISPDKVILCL
Target sequence in this assay (P00347 whole entry): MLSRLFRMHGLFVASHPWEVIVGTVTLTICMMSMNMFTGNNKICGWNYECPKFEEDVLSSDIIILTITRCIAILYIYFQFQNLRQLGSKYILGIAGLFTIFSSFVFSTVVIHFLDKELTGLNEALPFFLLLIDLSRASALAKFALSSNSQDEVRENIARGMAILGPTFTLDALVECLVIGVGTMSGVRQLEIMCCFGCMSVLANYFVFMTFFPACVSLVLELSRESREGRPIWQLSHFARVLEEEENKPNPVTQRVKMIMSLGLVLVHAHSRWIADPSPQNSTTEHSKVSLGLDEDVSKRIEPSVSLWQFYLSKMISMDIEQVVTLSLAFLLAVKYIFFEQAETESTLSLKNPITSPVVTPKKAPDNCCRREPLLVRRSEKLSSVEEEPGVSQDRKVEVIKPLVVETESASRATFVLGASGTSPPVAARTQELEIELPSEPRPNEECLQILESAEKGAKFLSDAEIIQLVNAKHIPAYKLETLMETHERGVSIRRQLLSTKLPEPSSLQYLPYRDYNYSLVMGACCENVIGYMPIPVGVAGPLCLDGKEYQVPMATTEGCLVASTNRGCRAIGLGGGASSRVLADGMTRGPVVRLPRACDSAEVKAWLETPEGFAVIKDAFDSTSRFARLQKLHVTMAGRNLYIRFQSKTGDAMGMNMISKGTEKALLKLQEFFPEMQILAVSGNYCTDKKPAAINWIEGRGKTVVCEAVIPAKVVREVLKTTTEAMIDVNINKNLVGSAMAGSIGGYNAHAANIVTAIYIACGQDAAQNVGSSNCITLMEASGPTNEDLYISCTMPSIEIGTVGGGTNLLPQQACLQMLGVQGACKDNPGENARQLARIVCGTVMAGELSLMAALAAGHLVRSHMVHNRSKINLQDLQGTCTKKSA
On the technique in general: In western blotting, separated proteins are transferred to a membrane and probed.

Series [2] has as its target T1, Protein cereblon/3-hydroxy-3-methylglutaryl-coenzyme A reductase (Cricetulus griseus). In words: Protac activity at CRBN/HMGCR in Insig-1/Insig-2 deficient Chinese hamster SRD15 cells assessed as HMGCR level at 0.1 uM after 16 hrs by immunoblotting analysis (reference value: 1). An outline of the steps: as §1
Target sequence in this assay (G3H338 1-445 partner): as the sequence (G3H338 1-445 partner) above
Target sequence in this assay (P00347 whole entry): as the sequence (P00347 whole entry) above
Series [3] has the same target. In words: Protac activity at CRBN/HMGCR in Insig-1/Insig-2 deficient Chinese hamster SRD15 cells assessed as HMGCR level at 1 uM after 16 hrs in presence of 0.3 uM atorvastatin by immunoblotting analysis (reference value: 1).
Target sequence in this assay (G3H338 1-445 partner): as the sequence (G3H338 1-445 partner) above
Target sequence in this assay (P00347 whole entry): as the sequence (P00347 whole entry) above
The target is the same in series [4]. In words: Protac activity at CRBN/HMGCR in Insig-1/Insig-2 deficient Chinese hamster SRD15 cells assessed as HMGCR level at 1 uM after 16 hrs in presence of 1 uM pomalidomide by immunoblotting analysis (reference value: 1).
Series [5] has the same target. Nature of the series: Protac activity at CRBN/HMGCR in Insig-1/Insig-2 deficient Chinese hamster SRD15 cells assessed as induction of HMGCR degradation at 1 uM after 16 hrs by immunoblotting analysis relative to control. An outline of the steps: as §1
Series [6] has the same target. In words: Protac activity at CRBN/HMGCR in Insig-1/Insig-2 deficient Chinese hamster SRD15 cells assessed as induction of HMGCR degradation at 1 uM preincubated for 16 hrs followed by addition of proteasome inhibitor MG132 and further incubated for 3 hrs by Western blot analysis. The method in brief: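 SRD15 cells treated with 1 μM degrader for 16 h, then for 3 h with 10 μM MG132 or with MLN-4924 at the indicated concentrations. HMGCR by immunoblot.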

In series [7] the target is T2, Protein cereblon/3-hydroxy-3-methylglutaryl-coenzyme A reductase (Homo sapiens) (UniProt P04035+Q96SW2). Nature of the series: Protac activity at human Flag-tagged CRBN/T7-tagged HMGCR transfected in Insig-1/Insig-2 deficient Chinese hamster SRD15 cells assessed as induction of HMGCR degradation at 0.01 to 1 uM after 16 hrs by immunoblotting analysis. An outline of the steps:
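SRD15 cells co-transfected with T7-HMGCR and Flag-CRBN (wild type or YW/AA mutant), then treated with DMSO or 1 μM compound for 16 h; transfected HMGCR measured by immunoblotting.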

Series [8] has as its target T1, Protein cereblon/3-hydroxy-3-methylglutaryl-coenzyme A reductase (Cricetulus griseus). Nature of the series: Protac activity at CRBN/HMGCR in 5'-GCAAGGCAGUGUAUAUUAU-3' siRNA transfected in Insig-1/Insig-2 deficient Chinese hamster SRD15 cells assessed as induction of HMGCR degradation at 1 uM after 16 hrs by immunoblotting analysis. The method in brief:
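SRD15 cells (Insig-1/Insig-2-deficient CHO-7) in Medium A with 5% FBS at 37 °C, 5% CO2; transfected with negative-control or Crbn-targeting siRNA duplexes for 48 h, then given 1 μM degrader for 16 h. HMGCR by SDS-PAGE immunoblot of RIPA lysates. Knockdown efficiency checked by qRT-PCR against hamster GAPDH, comparative CT method. n = 3 independent experiments.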

Series [9] has as its target T2, Protein cereblon/3-hydroxy-3-methylglutaryl-coenzyme A reductase (Homo sapiens). Nature of the series: Protac activity at human Flag-tagged CRBN/Myc-tagged HMGCR expressed in HEK293T cells assessed as induction of HMGCR immunoprecipitation 1 uM preincubated for 16 hrs followed by pomalidomide addition addition and measured after 5 hrs by Western blot analysis. Type of series: cell-based. The conditions noted are these: HEK-293T.

For series [10], the target named is T3, Sterol regulatory element-binding protein 2 (Mus musculus) (UniProt Q3U1N2).
T3 sequence (whole entry): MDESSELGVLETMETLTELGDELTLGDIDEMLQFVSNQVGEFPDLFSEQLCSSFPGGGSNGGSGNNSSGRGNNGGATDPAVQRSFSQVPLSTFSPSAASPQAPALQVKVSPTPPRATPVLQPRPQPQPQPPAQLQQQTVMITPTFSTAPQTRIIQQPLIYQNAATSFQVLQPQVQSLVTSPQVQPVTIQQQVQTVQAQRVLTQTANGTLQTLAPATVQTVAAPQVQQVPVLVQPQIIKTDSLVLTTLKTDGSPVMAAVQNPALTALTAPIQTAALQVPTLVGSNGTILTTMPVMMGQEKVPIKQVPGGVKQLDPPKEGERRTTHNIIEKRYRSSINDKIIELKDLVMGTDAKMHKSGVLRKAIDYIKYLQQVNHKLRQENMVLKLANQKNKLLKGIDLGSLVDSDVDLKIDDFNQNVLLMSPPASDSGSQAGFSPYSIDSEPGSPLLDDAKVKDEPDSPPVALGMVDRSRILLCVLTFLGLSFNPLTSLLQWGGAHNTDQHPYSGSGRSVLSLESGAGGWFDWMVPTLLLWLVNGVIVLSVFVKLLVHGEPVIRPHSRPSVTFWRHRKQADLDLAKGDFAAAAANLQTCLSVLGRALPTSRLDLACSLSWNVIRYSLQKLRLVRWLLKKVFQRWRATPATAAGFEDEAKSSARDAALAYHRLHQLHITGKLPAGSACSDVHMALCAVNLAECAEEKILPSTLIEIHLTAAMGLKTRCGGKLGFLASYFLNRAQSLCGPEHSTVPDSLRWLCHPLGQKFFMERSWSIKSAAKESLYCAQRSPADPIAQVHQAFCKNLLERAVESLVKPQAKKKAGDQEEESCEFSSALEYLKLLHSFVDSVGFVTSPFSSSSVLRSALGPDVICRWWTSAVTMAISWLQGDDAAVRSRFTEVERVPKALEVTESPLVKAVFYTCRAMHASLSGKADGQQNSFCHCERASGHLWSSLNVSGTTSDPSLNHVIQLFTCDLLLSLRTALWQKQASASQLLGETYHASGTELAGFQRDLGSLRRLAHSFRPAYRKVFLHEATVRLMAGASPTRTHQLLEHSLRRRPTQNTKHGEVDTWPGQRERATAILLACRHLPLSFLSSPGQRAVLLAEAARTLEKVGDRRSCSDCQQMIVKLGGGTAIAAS
In words: Activation of SREBP2 pathway in mouse primary hepatocytes assessed as increase in LDLR mRNA expression at 0.3 to 1 uM afer 16 hrs by quantitative real-time PCR analysis. In kind it is cell-based. In general terms: Quantitative PCR measures a nucleic acid by following its amplification.

The next series deals with Huh-7. Nature of the series: Effect on total neutral lipid in human HuH7 cells assessed change in lipid droplet count at 1 uM after 16 hrs by Oil Red O staining based method. In kind it is ADME, cell-based. The conditions noted are these: huh-7, 16 h. The method in brief:
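Huh7 cells on glass coverslips, treated, fixed in 4% paraformaldehyde in PBS 30 min at room temperature, stained 15 min with 0.5% (w/v) Oil Red O in propylene glycol, washed in water; lipid droplets examined relative to DMSO.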

Series [11] concerns the target T1, Protein cereblon/3-hydroxy-3-methylglutaryl-coenzyme A reductase (Cricetulus griseus). In words: Protac activity at CRBN/HMGCR in Insig-1/Insig-2 deficient Chinese hamster SRD15 cells assessed as HMGCR level at 1 uM after 16 hrs by immunoblotting analysis relative to control. The method in brief: as §1
Target sequence in this assay (G3H338 1-445 partner): as the sequence (G3H338 1-445 partner) above
Target sequence in this assay (P00347 whole entry): as the sequence (P00347 whole entry) above

T2 sequence (P04035 whole entry, looked up): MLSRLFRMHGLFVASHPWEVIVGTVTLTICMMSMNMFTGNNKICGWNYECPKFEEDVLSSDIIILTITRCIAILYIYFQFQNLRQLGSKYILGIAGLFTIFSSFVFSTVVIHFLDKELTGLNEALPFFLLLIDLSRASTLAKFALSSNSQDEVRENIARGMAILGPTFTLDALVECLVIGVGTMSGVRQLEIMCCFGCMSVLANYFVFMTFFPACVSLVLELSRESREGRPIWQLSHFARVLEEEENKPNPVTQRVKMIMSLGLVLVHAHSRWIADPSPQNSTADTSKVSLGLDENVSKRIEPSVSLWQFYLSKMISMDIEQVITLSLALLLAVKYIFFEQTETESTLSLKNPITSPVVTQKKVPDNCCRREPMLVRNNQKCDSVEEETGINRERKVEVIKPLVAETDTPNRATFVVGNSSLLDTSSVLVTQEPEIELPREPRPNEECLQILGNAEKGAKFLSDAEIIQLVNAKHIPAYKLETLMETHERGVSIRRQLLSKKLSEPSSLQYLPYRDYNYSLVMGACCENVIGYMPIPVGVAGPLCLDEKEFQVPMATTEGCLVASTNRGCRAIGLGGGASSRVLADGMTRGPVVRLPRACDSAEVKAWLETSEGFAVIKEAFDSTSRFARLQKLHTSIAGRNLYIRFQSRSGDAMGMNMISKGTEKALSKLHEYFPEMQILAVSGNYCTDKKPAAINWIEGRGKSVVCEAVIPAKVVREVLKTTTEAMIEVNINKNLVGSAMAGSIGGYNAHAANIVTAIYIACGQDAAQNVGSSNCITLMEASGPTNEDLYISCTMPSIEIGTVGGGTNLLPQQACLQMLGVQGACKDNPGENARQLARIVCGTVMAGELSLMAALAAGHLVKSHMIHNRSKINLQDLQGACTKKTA
T2 sequence (Q96SW2 whole entry, looked up): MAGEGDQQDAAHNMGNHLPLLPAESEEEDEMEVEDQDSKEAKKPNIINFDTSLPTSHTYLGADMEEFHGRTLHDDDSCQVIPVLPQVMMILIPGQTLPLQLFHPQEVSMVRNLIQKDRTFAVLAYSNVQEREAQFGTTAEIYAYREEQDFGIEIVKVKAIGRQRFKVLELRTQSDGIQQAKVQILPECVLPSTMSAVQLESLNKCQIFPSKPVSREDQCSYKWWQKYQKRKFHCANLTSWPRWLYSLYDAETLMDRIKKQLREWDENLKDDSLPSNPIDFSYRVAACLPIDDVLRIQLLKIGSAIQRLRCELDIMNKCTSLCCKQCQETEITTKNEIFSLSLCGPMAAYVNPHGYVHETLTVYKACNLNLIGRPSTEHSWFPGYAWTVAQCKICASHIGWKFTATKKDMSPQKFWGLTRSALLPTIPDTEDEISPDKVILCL

Take `CC(C)c1c(C(=O)Nc2ccccc2)c(-c2cccc(OCCCc3cn(CCOCCOCCOCCOCCNc4cccc5c4C(=O)N(C4CCC(=O)NC4=O)C5=O)nn3)c2)c(-c2ccc(F)cc2)n1CC[C@@H](O)C[C@@H](O)CC(=O)O` (some centres not stated): the fold change (FC) in series [1] is 0.8; in series [2], 0.6; in [3] it was 1; in series [4], 1. Moreover, the Activity in series [5] is 70%; in the series on Huh-7 it was “Non-Toxic”; in series [11], 50%. The result in series [6], in series [8] and in [9] was inactive. The outcome in series [7] and in series [10] was Active.
